This is an account of results in ChEMBL document CHEMBL4715825, “Synthesis and biological evaluations of marine oxohexadecenoic acids: PPARα/γ dual agonism and anti-diabetic target gene effects” (Eur J Med Chem, 2018).

The source made the active and inactive calls. The rule behind the calls is not given here.

The target of assay [1] is T1, Peroxisome proliferator-activated receptor gamma (Homo sapiens) (UniProt P37231).
T1 sequence (whole entry): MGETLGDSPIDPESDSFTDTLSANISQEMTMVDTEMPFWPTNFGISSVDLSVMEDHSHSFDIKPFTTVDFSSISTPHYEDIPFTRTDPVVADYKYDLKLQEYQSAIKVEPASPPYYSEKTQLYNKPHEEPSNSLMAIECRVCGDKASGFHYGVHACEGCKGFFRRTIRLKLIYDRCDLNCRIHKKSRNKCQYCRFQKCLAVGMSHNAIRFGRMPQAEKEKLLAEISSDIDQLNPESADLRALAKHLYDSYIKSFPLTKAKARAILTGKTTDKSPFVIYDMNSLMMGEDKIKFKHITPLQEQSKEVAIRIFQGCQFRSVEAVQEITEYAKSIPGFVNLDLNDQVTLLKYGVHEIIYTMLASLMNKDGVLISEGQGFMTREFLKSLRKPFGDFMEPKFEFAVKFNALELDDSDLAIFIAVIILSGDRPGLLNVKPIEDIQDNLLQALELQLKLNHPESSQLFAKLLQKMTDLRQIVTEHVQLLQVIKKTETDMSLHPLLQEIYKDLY
Kind of assay: Agonist activity at human PPARgamma in 8 day differentiated human SGBS cells assessed as increase in IRS1 gene expression at 25 uM incubated for 24 hrs by SYBR-green based qPCR analysis. It is filed as cell-based. Conditions: filed as agonist.

In assay [2] the test system is SGBS. In words: Induction of adipogenesis in 8 day differentiated human SGBS cells assessed as upregulation of fatty acid biosynthesis genes at 25 uM incubated for 8 days by Illumina sequencing method. Format: functional, cell-based. In a few lines:
(§1)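 SGBS cells were differentiated for 8 days: Quickdiff for days 0-4 with 2 µM rosiglitazone or 25 µM oxo-fatty acid:BSA, then 3FC. Total RNA was extracted (RIN 9.80-10.00) and strand-specific TruSeq libraries were sequenced on NextSeq 500 (2×75 bp paired-end). Reads were aligned to hg19 and quantified as RPKM. Data were expressed as log2 fold over day-0 cells (n = 2-4) and grouped into KEGG gene sets.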

Assay [3] concerns SGBS. Kind of assay: Effect on diabetic complication pathway in 8 day differentiated human SGBS cells assessed as downregulation of extracellular matrix-recptor interaction genes at 25 uM incubated for 8 days by Illumina sequencing method. Format: functional, cell-based. In outline:
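SGBS cells were differentiated 4 days in Quickdiff supplemented with compound:BSA or rosiglitazone, then 4 days in 3FC. Total RNA was extracted, and strand-specific TruSeq libraries were sequenced on NextSeq 500 (2×75 bp paired-end). Reads were aligned to hg19 with Tophat/Bowtie and counted as RPKM by Cufflinks. Values are log2 fold over day 0 cells, grouped into KEGG gene sets (n = 2-4).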

The target in assay [4] is T2, Peroxisome proliferator-activated receptor alpha (Homo sapiens) (UniProt Q07869).
T2 sequence (whole entry): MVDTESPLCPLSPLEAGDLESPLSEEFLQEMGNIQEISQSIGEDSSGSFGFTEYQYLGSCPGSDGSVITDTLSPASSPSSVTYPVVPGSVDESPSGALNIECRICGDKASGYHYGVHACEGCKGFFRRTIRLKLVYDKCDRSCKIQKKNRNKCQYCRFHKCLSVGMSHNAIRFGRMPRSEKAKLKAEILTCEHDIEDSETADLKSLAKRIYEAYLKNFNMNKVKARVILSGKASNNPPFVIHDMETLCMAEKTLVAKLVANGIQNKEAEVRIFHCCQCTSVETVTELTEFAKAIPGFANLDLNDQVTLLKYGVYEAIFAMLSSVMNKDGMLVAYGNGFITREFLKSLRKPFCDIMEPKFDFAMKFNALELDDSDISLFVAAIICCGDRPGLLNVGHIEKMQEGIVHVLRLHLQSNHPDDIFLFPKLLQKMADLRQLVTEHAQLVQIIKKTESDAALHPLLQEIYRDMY
In words: Agonist activity at human PPARalpha in 8 day differentiated human SGBS cells assessed as increase in PLIN1 gene expression at 25 uM incubated for 24 hrs by SYBR-green based qPCR analysis. Format: cell-based. In outline:
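SGBS preadipocytes were seeded at passage P6-P8 and grown to confluence. They were differentiated for 4 days in Quickdiff (3FC plus dexamethasone, IBMX and rosiglitazone), then kept in 3FC with medium renewed every fourth day. On day 8, cells were stimulated for 24 h in 3FC with compound:BSA or rosiglitazone. SYBR-green qPCR used gene-specific primers. Data are mean ± SEM of three biological replicates in duplicate.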
Background: Quantitative PCR measures a nucleic acid by following its amplification.

Assay [5] relates to SGBS. In words: Induction of adipogenesis in 8 day differentiated human SGBS cells assessed as increase in CEBPA mRNA expression at 25 uM measured upto 12 days by qRT-PCR analysis. Conditions: time day <=12. Format: functional, cell-based. In outline: (§2)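 SGBS cells were grown to confluence (day 0). Quickdiff medium was supplemented with compound or rosiglitazone for 4 days, followed by 3FC medium. DMSO or DMSO:BSA served as control. RNA was harvested on days 0, 4, 8 and 12, and expression was measured by SYBR-green qPCR. Data are mean ± SEM of at least three biological replicates in duplicate.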

For assay [6], the system named is SGBS. In words: Induction of adipogenesis in 8 day differentiated human SGBS cells assessed as increase in UCP1 mRNA expression at 25 uM measured over 12 days by qRT-PCR analysis. Format: functional, cell-based. Conditions: time 12.0 day. In outline: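 SGBS preadipocytes (passage P6-P8) were grown to confluence (day 0), then differentiated 4 days in Quickdiff (3FC with 25 nM dexamethasone, 0.5 mM IBMX) supplemented with 25 µM oxo-fatty acid (as BSA complex), then in 3FC medium with medium renewed every fourth day. Cells were harvested on days 0, 4, 8 and 12. mRNA was measured by SYBR green qPCR. Data are mean ± SEM from at least 3 biological replicates run in duplicate.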

Assay [7] has as its system SGBS. In words: Induction of adipogenesis in 8 day differentiated human SGBS cells assessed as upregulation of PPAR signalling genes at 25 uM incubated for 8 days by Illumina sequencing method. It is filed as functional, cell-based. In a few lines:
as §1

Assay [8] has as its system SGBS. Kind of assay: Induction of adipogenesis in 8 day differentiated human SGBS cells assessed as increase in adipocyte-like multilocular morphology cells at 25 uM measured upto 12 days by oil-O-red staining based inverted microscopic analysis. It is filed as functional, cell-based. The conditions noted are these: time day <=12. In a few lines:
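SGBS cells were differentiated in Quickdiff for 4 days, supplemented with 25 µM oxo-fatty acid or 2 µM rosiglitazone, then in 3FC to day 8. Controls were DMSO (0.025%) or BSA (4.2 µM). Cells were fixed in 4% paraformaldehyde for 15 min and stained 15 min with Oil Red O for neutral lipids. They were imaged by inverted microscope at 10× and 40×. Three biological replicates were run in duplicate.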

The target in assay [9] is T1, Peroxisome proliferator-activated receptor gamma (Homo sapiens). Kind of assay: Agonist activity at human PPARgamma in 8 day differentiated human SGBS cells assessed as decrease in […] gene expression at 25 uM incubated for 24 hrs by SYBR-green based qPCR analysis. It is filed as cell-based. The conditions noted are these: filed as agonist.
Assay [10] concerns SGBS. Kind of assay: Induction of adipogenesis in 8 day differentiated human SGBS cells assessed as increase in CD36 mRNA expression at 25 uM measured upto 12 days by qRT-PCR analysis. The conditions noted are these: time day <=12. Format: functional, cell-based. In outline: as §2

For the compound `CCCCC/C=C/C(=O)CCCCCCCC(=O)O`, the outcome (in assay [1]; in the assay on SGBS [2]; with SGBS [3]; with SGBS [5]; in the assay on SGBS [6]; with SGBS [7]) was Active. The outcome (in the assay with SGBS [8]; in assay [9]; with SGBS [10]) was Active. The outcome in [4] was inactive.

As for `CCCCCCCC(=O)/C=C/CCCCCC(=O)O`, the outcome (in assay [1]; in the assay on SGBS [2]; with SGBS [3]; in the assay on SGBS [5]; in the assay with SGBS [6]; in the assay on SGBS [7]) was Active. Moreover, the outcome (with SGBS [8]; in assay [9]; in the assay with SGBS [10]) was Active. The result in assay [4] was inactive.
